Screening data as filed in PubChem BioAssay.
FLuc act counter: FLuc activators, initial screening, artefact control for FLuc-dependent activation tests, biochemical, ATPlite luminescence | ATPlite luciferase biochemical, 10 min; 0 = ATP-free wells, 1 = DMSO control | activation factor at 10 µM | 200,000 tested, under 10 active;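 active means luciferase activation factor, scaled between plate controls, of at least 2 with compound at 10 µM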
Target sequence (P08659 whole entry, looked up): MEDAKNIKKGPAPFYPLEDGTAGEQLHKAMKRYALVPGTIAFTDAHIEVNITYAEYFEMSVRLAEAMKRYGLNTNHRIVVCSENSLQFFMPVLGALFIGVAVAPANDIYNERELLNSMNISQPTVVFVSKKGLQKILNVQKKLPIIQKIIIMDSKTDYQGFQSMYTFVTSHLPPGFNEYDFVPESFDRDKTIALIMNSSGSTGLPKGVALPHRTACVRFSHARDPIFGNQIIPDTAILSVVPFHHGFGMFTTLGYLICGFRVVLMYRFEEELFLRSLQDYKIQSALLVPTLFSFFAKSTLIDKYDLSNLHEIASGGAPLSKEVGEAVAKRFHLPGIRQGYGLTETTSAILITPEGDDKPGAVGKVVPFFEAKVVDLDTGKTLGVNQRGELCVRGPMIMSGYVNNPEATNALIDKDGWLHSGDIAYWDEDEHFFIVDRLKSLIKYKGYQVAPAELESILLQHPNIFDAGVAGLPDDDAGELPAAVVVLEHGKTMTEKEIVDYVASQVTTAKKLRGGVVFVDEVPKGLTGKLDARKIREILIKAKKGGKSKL
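System: cell-free luciferase reagent; medium: PBS as buffer for the ATP substrate; doses: test compounds dosed from 2 mM stocks in 100% DMSO; incubation: 10 min, room temperature; measured by: luminescence from luciferase reaction; read-out: luciferase activation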
PPC-1+TRAIL kill: compounds killing PPC-1 cancer cells with TRAIL present, primary screen, TRAIL potentiator project, ATPLite luminescence, uHTS; PPC-1 cells + TRAIL, ATPLite viability luminescence; cell killing (% activity), % at 4 µM or 5 µM; actives 0.41% (n = 220,000);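 active means cell killing above 50% in the first pass at 4 µM, then a duplicate retest at 5 µM averaging 50% or more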;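 further: plate controls were cells with TRAIL plus DMSO for no effect and medium-only wells lacking cells for full effect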
C8 TRAIL sens: viability loss with TRAIL in NB7+C8 cells, primary screen, TRAIL sensitizer project, cell-based, ATPlite luminescence. AID 624354, 2012. actives 1% (n = 360,000). inhibition (viability loss, TRAIL sensitization), % at 10 µM;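 active means compounds causing at least 50% loss of cell viability in the single-dose screen, relative to plate controls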
FLuc inhib CS: firefly luciferase enzyme inhibitors, primary screen, artefact control for luciferase-based inhibitor screens, biochemical, luminescence, ATPLite; Luciferin 4-monooxygenase (Photinus pyralis), P08659; 10 min; inhibition, % at 10 µM; actives 1.5% (n = 200,000); AID 1006, 2008;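 active means inhibition above about 50% when tested at 10 µM, limit read from the data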
* = called active by the depositor; . = no result given. Shown are actives, neighbours in structure and some others; about 1.5% of the full set was active somewhere.

SMILES	FLuc act counter	PPC-1+TRAIL kill	C8 TRAIL sens	FLuc inhib CS
c1cncc(Nc2nc(-c3cccnc3)cs2)c1	1	7	-3	-1
CCOC(=O)/C=C(\C)Sc1cc(O)c2ccccc2c1O	.	35	72*	.
CCS(=O)(=O)c1ncc(Cl)c(C(=O)Nc2ccc(S(=O)(=O)N(C)c3ccccc3)cc2)n1	.	.	98*	.
Cc1cccnc1NC(=S)NC(=O)c1cccs1	0.3	29	69*	71*
O=C(CS(=O)(=O)c1ccccc1)c1ccc2c(c1)OCCO2	0.4	19	5	58*
O=C(Nc1nnc([C@@H]2C[C@H](O)[C@@H](CO)O2)s1)c1cccc(Cl)c1	.	.	19	.
Fc1cccc(CSc2ccc(-c3ccc4c(c3)OCO4)nn2)c1	1	12	8	4
O=C(CCl)Nc1ncc(S(=O)(=O)c2ccc([N+](=O)[O-])cc2)s1	.	.	51*	.
CN1C/C(=C/c2ccncc2)C(=O)/C(=C/c2ccncc2)C1	.	.	12	.
COCCn1c(C)cc(C2=NNC(=Nc3ccccc3F)SC2)c1C	0.2	37	-5	82*
C/C(=N\NC(=O)c1ccc(O)cc1)c1cccc(NC(=O)c2ccccc2C)c1	.	.	63*	.
COC(=O)C1=C(C)N(Cc2ccccc2)C(=NCc2cccc(C(F)(F)F)c2)N[C@H]1c1cccc(F)c1	.	.	48	.
CN1CCN(CCOc2ccc(Cc3ccccc3)cc2)CC1	.	.	-9	.
COc1cccc(C=NNc2nnc(NN=Cc3cccc(OC)c3OC)c3ccccc23)c1OC	.	.	80*	.
COc1cccc(Cn2c(NCc3cccnc3)nc3c2c(=O)n(C)c(=O)n3C)c1	1	39	82*	4
CC1CCN(CCCNC(=O)c2ccc(CS(=O)(=O)Cc3ccc(Cl)cc3)o2)CC1	.	.	-14	.
c1ccc(-c2cc3ccccc3cn2)cc1	.	.	22	.
Cc1ccc(C(=O)Nc2nc3ccc(S(C)(=O)=O)cc3s2)s1	0.3	48	42	65*
COc1ccc(/C=C(\C#N)C(=O)OCC(=O)Nc2ccc(-c3nc4ccc(C)cc4s3)cc2)cc1	0.6	40	54*	44
Cc1ccc(-c2cc(C(=O)N3CCN(c4ccccc4O)CC3)c3ccccc3n2)o1	.	.	65*	.
COc1ccc(S(=O)(=O)N(Cc2cccnc2)Cc2cc3ccccc3[nH]c2=O)cc1	.	.	-2	.
Cc1ccc(/C=C/C(=O)c2ccccc2O)cc1	.	1	2	.
CCc1ccc(Nc2nnc(SCC(=O)c3c(N)n(C4CC4)c(=O)[nH]c3=O)s2)cc1	.	.	61*	.
CC1=NN(c2ccccc2)C(=O)/C1=C/c1c(O)n(-c2ccc(F)cc2)[nH]c1=O	0.4	31	33	63*
N=c1ccn(Cc2ccc(F)cc2)cc1	.	-28	-14	.
SMILES	FLuc act counter	PPC-1+TRAIL kill	C8 TRAIL sens	FLuc inhib CS
Cc1ccc2cc3cc(C(=O)N4CC(C)CC(C)C4)oc3nc2c1 (centres undefined)	1	23	7	4
CCC(=O)Oc1ccc(NC(=O)c2ccco2)cc1	0.4	13	-1	61*
COC(=O)C1C(=O)C2=C(CC1C)NC(C)=C(C(=O)OCCOc1ccccc1)C2c1ccc(C)o1 (centres undefined)	1.1	-5	-8	-6
Cc1ccc(NC(=S)NCC2CCN(C(C)c3ccccc3)C2)cc1 (centres undefined)	1.1	-10	-10	-6
O=C(Nc1cccc(Cl)c1)c1nc[nH]c1C(=O)NCCCNC(=O)c1[nH]cnc1C(=O)Nc1cccc(Cl)c1	.	.	50*	.
N#C/C(=C\c1cccs1)C(=O)Nc1nccs1	0.3	21	6	75*
O=S(=O)(c1ccc2c(c1)C(=NO)c1cc(S(=O)(=O)N3CCCCC3)ccc1-2)N1CCCCC1	0.8	95*	91*	17
O=C(COC(=O)c1ccccn1)Nc1cccc(Cl)c1	1	4	-2	-4
CC1=C(C(=O)Nc2ccc(CC(=O)NCc3ccc(OC(C)C)cc3)cc2)SCCO1	.	.	56*	.
CC1=C(C(=O)N2CCOCC2)CC(CC(=O)NCCc2ccccn2)C(=O)N1CCCN1CCCC1=O (centres undefined)	.	.	-2	.
CN(C)c1ccc(NC(=O)c2sc(SCC(=O)Nc3ccc(Br)cc3)nc2N)cc1	1	15	0	-4
CN1C(=CC=C2C=C(I)C(=O)C(I)=C2)C(C)(C)c2ccccc21	.	50*	24	.
C#CCSc1nnc(-c2c[nH]c3ccccc23)n1C	1	14	-4	-3
Oc1ccc(-c2cnc(-c3ccc(O)cc3)nc2)cc1	.	.	80*	.
O=C(CN1CCOCC1)NN=C1CCCCCCCCCCC1	1.1	6	-6	-6
Cc1cc(-c2ccccc2)nc(Nc2nc3c(C)cccc3c(=O)[nH]2)n1	.	.	71*	.
Cc1ccc([N+](=O)[O-])cc1N(CC(=O)NC1CCCC1)S(C)(=O)=O	0.9	9	-2	6
